Measurements as given in ChEMBL document CHEMBL1142593, “Physaloside A, an acylated sucrose ester from Physalis viscosa” (J Nat Prod, 2005).

Key:
[1] = tested on: Klebsiella pneumoniae; experiment: Antibacterial activity against Klebsiella pneumoniae after 18 hrs; type: functional, organism-based
In short: (§1)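 Strains first grown on Mueller-Hinton agar, then in Mueller-Hinton broth with CaCl2/MgCl2 for 18 h at 37 °C. Serial dilutions were made (K. pneumoniae and P. aeruginosa […]) and equilibrated 30 min at 37 °C. Cultures were added to the samples, shaken 18 h at 37 °C and 60% humidity, and read at OD650. Controls were no inhibitor and 50 µg/mL streptomycin.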

[2] = Selectivity ratio of IC50 for Pseudomonas aeruginosa to IC50 for Staphylococcus aureus; type: functional
[3] = Selectivity ratio of IC50 for human THP1 cells to IC50 for Staphylococcus aureus; type: ADME, cell-based, THP-1
[4] = tested on: Streptococcus pneumoniae; experiment: Antibacterial activity against Streptococcus pneumoniae after 18 hrs; type: functional, organism-based; in short: as §1
[5] = Selectivity ratio of IC50 for human THP1 cells to IC50 for Streptococcus pneumoniae; type: ADME, cell-based, THP-1
[6] = tested on: Staphylococcus aureus; experiment: Antibacterial activity against Staphylococcus aureus after 18 hrs; type: functional, organism-based; in short: as §1
[7] = tested on: THP-1; experiment: Cytotoxicity against human THP1 cells after 72 hrs by WST1 assay; type: cell-based; details: THP-1, 72 h
In short: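 Cells were kept in RPMI 1640 with 10% FBS, 2 mM L-glutamine, penicillin/streptomycin and 10 µM 2-mercaptoethanol at 37 °C, 5% CO2, and seeded at 2.5 × 10^4 cells/well. Samples were tested at 250 µg/mL final for 72 h. WST-1 was added for a further 1–2 h, then A450 was read. Controls were 10 µM camptothecin and 0.1% DMSO.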

[8] = Selectivity ratio of IC50 for Klebsiella pneumoniae to IC50 for Staphylococcus aureus; type: functional
[9] = tested on: Pseudomonas aeruginosa; experiment: Antibacterial activity against Pseudomonas aeruginosa after 18 hrs; type: functional, organism-based; in short: as §1

## CCCCCCCCCCCC(=O)O[C@H]1[C@@H](O[C@@]2(CO)O[C@@H](CO)[C@H](O)[C@H]2O)O[C@H](CO)[C@@H](O)[C@@H]1OC(=O)C=C(C)C [PHYSALOSIDE A]
[1]
  IC50: > 413 µM
[2]
  Ratio IC50: > 8
[3]
  selectivity ratio: > 10
[4]
  IC50: 57 µM
[5]
  selectivity ratio: > 10
[6]
  IC50: 52 µM
[7]
  IC50: > 800 µM
[8]
  Ratio IC50: > 8
[9]
  IC50: > 413 µM
